Data reported in PubChem BioAssay AID463172 (The Scripps Research Institute Molecular Screening Center, 2010).

Tested on: HEK293T RORa/G6PC promoter luciferase, 20 h
Test: G6PC promoter luciferase repression, IC50 – cell-based, luminescence, dose response, counter-screen for RORA inverse agonist project, late-stage follow-up (AID 463172)
Summary of the method: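 Assay system: HEK293T cells with RORa, SRC-2 and G6PC-luciferase reporter. Doses: 10-point dilution series, highest nominal dose 10 µM. Schedule: 20 h compound exposure after 24 h bulk transfection. Measured by: luciferase luminescence from G6PC promoter reporter. Control set: DMSO vehicle-treated cells as normalization reference.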

## O=S(=O)(Nc1ccc(C(O)(C(F)(F)F)C(F)(F)F)cc1)c1cccs1
  IC50: 1400 nM
